Data taken from ChEMBL document CHEMBL5550111, “Design, synthesis and biological evaluation of aryloxy thiophosphoramidate triesters of anticancer nucleoside analogues” (Bioorg Med Chem, 2024).

Tests used:
HT-29 [1] = assay: Cytotoxicity against human HT-29 cells assessed as maximum inhibition of cell viability upto 198 uM incubated for 72 hrs by MTS assay relative to control; type: functional; conditions: up to 198 µM
Method in brief: (§1)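 Cells seeded at 0.5 to 100 × 10^3 per well the day before drug addition, then exposed to compound for 72 h. MTS added afterwards, with a further 4 h at 37 °C, and absorbance read. Tested in duplicate at 9 serial 3.16-fold dilutions, top concentration 198 μM. MI% is the maximum inhibition of viability across the tested range.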

COLO 205 = assay: Cytotoxicity against human COLO 205 cells assessed as inhibition of cell viability incubated for 72 hrs by MTS assay; type: functional, cell-based; conditions: COLO 205, 72 h
Method in brief: (§2)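 Cells seeded at 0.5 to 100 × 10^3 per well the day before treatment, then exposed for 72 h to 9 serial concentrations (3.16-fold dilutions, top 198 μM), in duplicate. MTS added for a final 4 h at 37 °C and absorbance read. IC50 is the concentration giving 50% loss of viability. MI% is the maximum inhibition over the tested range.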

RT112/84 [2] = assay: Cytotoxicity against human RT112/84 cells assessed as inhibition of cell viability incubated for 72 hrs by MTS assay; type: functional, cell-based; conditions: RT112/84, 72 h; method in brief: as §2
MIA PaCa-2 [3] = assay: Cytotoxicity against human MIA PaCa-2 cells assessed as inhibition of cell viability incubated for 72 hrs by MTS assay; type: functional, cell-based; conditions: MIA PaCa-2, 72 h; method in brief: as §2
OVCAR-3 [4] = assay: Cytotoxicity against human OVCAR-3 cells assessed as inhibition of cell viability incubated for 72 hrs by MTS assay; type: functional, cell-based; conditions: OVCAR-3, 72 h; method in brief: as §2
RPMI-8226 [5] = assay: Cytotoxicity against human RPMI-8226 cells assessed as maximum inhibition of cell viability upto 198 uM incubated for 72 hrs by MTS assay relative to control; type: functional; conditions: up to 198 µM; method in brief: as §1
OVCAR-3 [6] = assay: Cytotoxicity against human OVCAR-3 cells assessed as maximum inhibition of cell viability upto 198 uM incubated for 72 hrs by MTS assay relative to control; type: functional; conditions: up to 198 µM; method in brief: as §1
HT-29 [7] = assay: Cytotoxicity against human HT-29 cells assessed as inhibition of cell viability incubated for 72 hrs by MTS assay; type: functional, cell-based; conditions: HT-29, 72 h; method in brief: as §2
SK-MES-1 [8] = assay: Cytotoxicity against human SK-MES-1 cells assessed as inhibition of cell viability incubated for 72 hrs by MTS assay; type: functional, cell-based; conditions: SK-MES-1, 72 h; method in brief: as §2
RT112/84 [9] = assay: Cytotoxicity against human RT112/84 cells assessed as maximum inhibition of cell viability upto 198 uM incubated for 72 hrs by MTS assay relative to control; type: functional; conditions: up to 198 µM; method in brief: as §1
NCI-H1975 = assay: Cytotoxicity against human NCI-H1975 cells assessed as maximum inhibition of cell viability upto 198 uM incubated for 72 hrs by MTS assay relative to control; type: functional; conditions: up to 198 µM; method in brief: as §1
RPMI-8226 [10] = assay: Cytotoxicity against human RPMI-8226 cells assessed as inhibition of cell viability incubated for 72 hrs by MTS assay; type: functional, cell-based; conditions: RPMI-8226, 72 h; method in brief: as §2
SK-MES-1 [11] = assay: Cytotoxicity against human SK-MES-1 cells assessed as maximum inhibition of cell viability upto 198 uM incubated for 72 hrs by MTS assay relative to control; type: functional; conditions: up to 198 µM; method in brief: as §1
HepG2 [12] = assay: Cytotoxicity against human HepG2 cells assessed as inhibition of cell viability incubated for 72 hrs by MTS assay; type: functional, cell-based; conditions: HepG2, 72 h; method in brief: as §2
MIA PaCa-2 [13] = assay: Cytotoxicity against human MIA PaCa-2 cells assessed as maximum inhibition of cell viability upto 198 uM incubated for 72 hrs by MTS assay relative to control; type: functional; conditions: up to 198 µM; method in brief: as §1
HepG2 [14] = assay: Cytotoxicity against human HepG2 cells assessed as maximum inhibition of cell viability upto 198 uM incubated for 72 hrs by MTS assay relative to control; type: functional; conditions: up to 198 µM; method in brief: as §1

Question: For `C[C@H](NP(=O)(OC[C@H]1O[C@@H](n2cc(F)c(=O)[nH]c2=O)C[C@@H]1O)Oc1cccc2ccccc12)C(=O)OCc1ccccc1` (stereo partly specified) [FOSIFLOXURIDINE NAFALBENAMIDE], which Imax (HT-29 [1]) is on record?
Answer: Its Imax is 81%.

Question: And the IC50 (COLO 205)?
Answer: The IC50 was 0.14 µM.

Question: What about the IC50 (RT112/84 [2]) of the same compound?
Answer: The IC50 was 0.32 µM.

Question: What about the IC50 (MIA PaCa-2 [3]) of the same compound?
Answer: Its IC50 is 1.47 µM.

Question: What about the IC50 (OVCAR-3 [4]) of the same compound?
Answer: Its IC50 is 6.91 µM.

Question: And the Imax (RPMI-8226 [5])?
Answer: The Imax was 93%.

Question: What about the Imax (OVCAR-3 [6]) of the same compound?
Answer: Its Imax is 92%.

Question: And the IC50 (HT-29 [7])?
Answer: The IC50 was 0.52 µM.

Question: And the IC50 (SK-MES-1 [8])?
Answer: The IC50 was 0.32 µM.

Question: What about the Imax (RT112/84 [9]) of the same compound?
Answer: Its Imax is 77%.

Question: What about the Imax (NCI-H1975) of the same compound?
Answer: The Imax was 72%.

Question: And the IC50 (RPMI-8226 [10])?
Answer: Its IC50 is 5.9 µM.

Question: And the Imax (SK-MES-1 [11])?
Answer: Its Imax is 77%.

Question: What about the IC50 (HepG2 [12]) of the same compound?
Answer: Its IC50 is 24.5 µM.

Question: And the Imax (MIA PaCa-2 [13])?
Answer: The Imax was 96%.

Question: And the Imax (HepG2 [14])?
Answer: Its Imax is 62%.
